Source: PubChem
Rows were chosen to be rich in hits. Some 2.2% of all compounds tested hit in one or more screens of this group.
CAL PDZ FP-1: blocks peptide binding to the human CAL PDZ domain | Q9HD26 | purified CAL PDZ, TMR-peptide fluorescence polarization, 1 h | inhibition, % at 24.9 µM | 300,000 compounds, 0.92% hits | AID 602252;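 active = mean inhibition of at least 30% with at least half of replicates also reaching 30%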;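 note: 0% = DMSO neutral control and 100% = excess unlabeled competitor peptide PRC23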
CDK5 inh: blocks human CDK5/p35 kinase activity. AID 488839. Q00535+Q15078. inhibition, % at 10 µM. 330,000 compounds, 0.01% hits. Recombinant CDK5/p35, ADP-Glo luminescence, 60 min;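 active = highest replicate inhibition of at least 50% and at least 75% of replicates reaching 50%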;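 note: plate controls were DMSO neutral control for no effect and GW8510 at 10 µM for full effect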
Target sequence (Q00535 whole entry, looked up): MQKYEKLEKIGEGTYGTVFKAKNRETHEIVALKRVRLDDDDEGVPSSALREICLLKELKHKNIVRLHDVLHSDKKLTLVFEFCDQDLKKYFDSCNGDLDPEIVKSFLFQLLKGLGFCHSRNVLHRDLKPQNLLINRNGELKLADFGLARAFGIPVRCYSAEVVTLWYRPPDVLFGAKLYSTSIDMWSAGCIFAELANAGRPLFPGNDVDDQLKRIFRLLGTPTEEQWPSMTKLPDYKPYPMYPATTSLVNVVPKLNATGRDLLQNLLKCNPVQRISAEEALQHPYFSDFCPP
Target sequence (Q15078 whole entry, looked up): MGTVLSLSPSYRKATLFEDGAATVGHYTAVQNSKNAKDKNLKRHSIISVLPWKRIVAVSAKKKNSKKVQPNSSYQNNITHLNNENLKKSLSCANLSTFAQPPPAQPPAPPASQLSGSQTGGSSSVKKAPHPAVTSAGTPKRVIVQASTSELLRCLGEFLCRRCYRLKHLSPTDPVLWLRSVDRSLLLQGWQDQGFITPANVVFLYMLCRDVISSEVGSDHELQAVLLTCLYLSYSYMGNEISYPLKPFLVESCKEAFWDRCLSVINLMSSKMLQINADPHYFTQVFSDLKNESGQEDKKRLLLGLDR
Dyrk1A ADPGlo: blocks rat Dyrk1A kinase activity; Q63470; ADP-Glo luminescence, NFATc1 peptide; inhibition, % at 12.5 µM; 310,000 compounds, 0.43% hits; AID 504441; in the data active = inhibition above about 50%;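 note: plate controls were vehicle with enzyme for no effect and no enzyme for full effect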
dFosB act-1: activators of mouse delta FosB homodimer; purified delta FosB, TAMRA-CDK5 oligo fluorescence polarization; percent of positive-control signal above neutral wells; activation, % at 25 µM; 340,000 compounds, 0.99% hits;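 active = mean activation above about 17%, with every replicate also reaching it, limit read from the data, passing the limit was not always enough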
Rtt109 HAT inh: C. albicans Rtt109 histone acetyltransferase inhibition; purified Rtt109/Vps75, ThioGlo CoA-SH fluorescence, 4 h; inhibition, % at 34.9 µM; 330,000 compounds, 0.16% hits;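 active = inhibition of at least 50% in every replicate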
CAL PDZ FP-2: human CAL PDZ-peptide interaction inhibition; Q9HD26; purified CAL PDZ, TMR-peptide fluorescence polarization, 1 h; inhibition, % at 20 µM; 330,000 compounds, 0.02% hits;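 active = highest replicate inhibition of at least 40%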;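 note: plate controls were DMSO neutral control wells for no effect and unlabeled competitor peptide control wells for full effect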
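Test system: tagged CAL PDZ domain / Buffer or medium: sodium phosphate/NaCl buffer pH 7.4 with TCEP, IgG, Thesit / Reagent: TMR-labelled reporter peptide T*-PRC34 bound in PDZ groove / Compound dosing: single point, 20 µM / Schedule: 1 h incubation at room temperature before polarization reading / Technique: fluorescence polarization (mP) / Benchmarks: unlabelled peptide, DMSO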
dFosB act-2: activators of mouse delta FosB homodimer DNA binding; shares compounds with dFosB act-1; purified delta FosB, TAMRA-CDK5 oligo fluorescence polarization; normalised: neutral wells 0, positive control 100; activation, % at 24.9 µM; 2,400 tested, under 10 active; AID 588690;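 active = highest replicate activation at or above 34% and every replicate reaching that threshold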;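 note: higher polarization means more probe DNA bound by delta FosB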
* = called active by the depositor; i = inactive; . = no result shown.

SMILES	CAL PDZ FP-1	CDK5 inh	Dyrk1A ADPGlo	dFosB act-1	Rtt109 HAT inh	CAL PDZ FP-2	dFosB act-2
COc1ccc(OCCSCc2nnc(NC(=O)Nc3ccc(Cl)cc3)s2)cc1	-3.9	2.4	-1.5	23.6*	-1.4	-2.4	6.1
COc1ccc(C(CC(=O)O)NS(=O)(=O)c2ccc3c(c2)NC(=O)CO3)cc1 (stereo not given)	25.9	0.1	-5.4	0.4	7.2	-1.2	.
COC(=O)N/N=C/c1cn(Cc2ccccc2F)c2ccccc12	0.6	-1.1	4.0	-8.3	.	0.2	.
Cc1cccc(NC(=O)c2nc[nH]c2C(=O)Nc2cccc(C)c2)c1	-2.8	0.0	-1.4	-2.2	-4.5	-1.0	.
CC(=O)c1ccc(NC(=O)c2cccc(N3C(=O)c4ccccc4C3=O)c2)cc1	-1.4	0.7	12.8	78.1*	31.7	-1.7	1.0
CCOc1ccc(-c2c(C(=O)N/N=C/c3ccc(Cl)cc3)nnn2-c2nonc2N)cc1	1.7	.	.	44.9*	11.5	-1.8	5.4
Cc1ccc(-c2nc(NC(=O)CSc3nnnn3-c3ccccc3)ns2)cc1	2.3	0.9	2.7	37.8*	-4.0	-1.7	1.5
Cc1ccc(S(=O)(=O)Nc2ccc(NC(=O)Nc3ccc(F)cc3F)cc2)cc1	1.2	0.3	-1.4	20.2*	-0.8	0.4	4.5
CCOc1ccc2nc(N(CCN(C)C)C(=O)/C=C/c3cccs3)sc2c1	-1.0	-3.6	-0.7	31.9*	-16.8	-3.7	5.8
Cc1ccccc1-c1cc(=O)c2c(O)cccc2o1	-2.4	-0.9	11.3	-1.6	1.1	-0.1	.
Cc1cc(C)c(S(=O)(=O)N2CCCCC2CCNC(=O)C(=O)NCCN2CCOCC2)c(C)c1 (stereo not given)	-3.0	4.8	.	4.5	-0.3	-5.0	.
Cc1c(O)ccc2c(CN3CCN(C/C=C/c4ccccc4)CC3)cc(=O)oc12	-5.9	-0.1	-2.8	18.2*	-66.5	-1.3	7.3
CC(OC(=O)c1ccc([N+](=O)[O-])s1)C(=O)Nc1ncc(Cl)cc1Cl (stereo not given)	1.8	0.8	-4.8	-3.4	0.6	-0.5	.
O=C(NC(=S)Nc1ccc(F)c(Cl)c1)C1CC1	-2.9	2.5	1.2	0.2	21.6	-1.7	.
CN(C)/C=C1\C(=O)Nc2ccccc21	-0.4	-1.3	11.2	1.4	-3.3	0.0	.
COc1cccc(-c2cc(C(=O)N3CCN(S(=O)(=O)c4ccc(Br)cc4)CC3)[nH]n2)c1	4.0	-0.2	-3.3	75.0*	-11.8	0.1	5.4
Cn1c(=S)n(CCC(=O)O)c2ccccc21	-2.4	0.2	5.6	-2.6	4.4	-2.1	.
COc1cc2c(-c3ccc(O)cc3)nc3c(c(C)nn3-c3ccccc3)c2cc1OC	.	-0.4	-2.0	27.3*	7.5	-0.2	3.9
CC(=O)c1sc(NC(=O)CCS(=O)(=O)c2ccc(Cl)cc2)nc1C	0.4	1.2	-11.8	20.7*	-27.5	-0.9	0.3
O=S(=O)(NC1CC1)c1ccc(S(=O)(=O)N2CCCC3(CCCCC3)C2)cc1	-6.0	-1.9	-1.7	16.4*	4.6	-0.5	7.4
Cc1cc(C)cc(NC(=O)C(OC(=O)c2ccc(NC(=O)CC#N)cc2)c2ccccc2)c1 (stereo not given)	-6.7	0.7	3.1	28.4*	-3.5	-3.0	3.0
COc1ccc2nc(C)cc(SCC(=O)Nc3c(C)cccc3C)c2c1	-2.7	0.8	-1.4	73.3*	13.8	-3.1	-4.4
N#CC(Sc1ccccn1)c1ccc(Cl)cc1 (stereo not given)	-2.1	1.6	-0.9	-2.1	5.5	0.0	.
COC(=O)c1cc(OC)c(OC)cc1NC(=O)c1csc(C)c1	5.2	0.4	0.2	-2.2	20.8	-1.7	.
O=C(NCCC1=CCCCC1)C1CC(=O)N(Cc2ccccc2)C1 (stereo not given)	-2.5	0.7	-1.2	-6.0	-4.1	-2.0	.
SMILES	CAL PDZ FP-1	CDK5 inh	Dyrk1A ADPGlo	dFosB act-1	Rtt109 HAT inh	CAL PDZ FP-2	dFosB act-2
CCC(=O)Nc1ccc(C(=O)CSc2nnc(-c3ccc(NS(=O)(=O)CC)cc3)o2)cc1OC	-0.3	0.2	-1.8	19.8*	-1.7	-1.6	0.5
CCC(C)n1c(=O)c(C(=O)Nc2ccccc2S(N)(=O)=O)c(O)c2ccccc21 (stereo not given)	-2.1	0.8	-6.1	74.4*	0.5	0.8	2.0
COc1ccccc1NC(=O)Nc1nc2ccc(S(N)(=O)=O)cc2s1	-3.3	0.6	-1.4	49.2*	2.9	-3.9	-6.1
CCN(C(=O)CN1C(=O)S/C(=C\c2ccc(F)cc2)C1=O)C1CCS(=O)(=O)C1 (stereo not given)	4.1	0.7	29.7	-14.1	2.1	-1.1	.
Cc1cc(C)c2c(N)c3ccccc3nc2n1	0.3	-0.8	-0.3	30.8*	i	-2.2	4.1
CC(=O)c1ccc(NC(=S)N2CCCC2)cc1	-0.9	-0.3	-0.4	-2.3	1.7	-0.7	.
CCCCC(=O)c1ccc(OC(=O)c2ccc([N+](=O)[O-])cc2)cc1	-1.6	0.1	-4.3	-0.9	0.4	0.2	.
CCOC(=O)C1CCN(Cc2cn(C)nc2-c2ccc(Oc3ccccc3)cc2)CC1	2.8	-3.2	0.0	-11.9	4.2	-1.8	.
O=C(Nc1ccc(Cl)c(Cl)c1)C1CCN(C(=O)c2ccco2)CC1	-10.5	-1.3	7.4	-13.2	-0.4	-3.9	.
Cc1ccc(Cn2c(=O)n(CCC(=O)NCc3ccc4c(c3)OCO4)c(=O)c3ccccc32)cc1	66.2*	-0.5	9.6	28.3*	7.3	-1.2	3.2
COc1ccccc1NC(=O)c1cc(S(=O)(=O)N2CCc3ccccc32)ccc1F	-0.6	-1.7	-13.7	30.2*	9.0	-0.6	5.1
O=C(CSc1ccc2ccccc2c1)NCCCN1CCCC1=O	0.1	-0.3	-2.3	-1.9	-7.6	-3.0	.
Cc1cccc(C)c1NC(=O)Cn1nc(-c2ccccc2)nc1-c1ccccc1	1.8	-1.1	-3.7	45.3*	.	-2.2	1.2
CSc1ccc(S(=O)(=O)Nc2c(C)n(C)n(-c3ccccc3)c2=O)cc1	-2.6	0.2	-4.4	4.5	-3.2	-0.4	.
COc1ccc(-n2nc(C(=O)NCC(=O)Nc3cccc(Cl)c3)c3ccccc3c2=O)cc1OC	-5.0	-0.7	-5.8	99.7*	-2.9	-2.9	7.4
COc1ccccc1NC(=O)c1nnn(CC(=O)Nc2cccc(SC)c2)c1N	-3.1	0.9	8.2	1.6	1.3	-0.2	.
COc1cc(/C=N\NC(=O)c2ccc(C)nc2)ccc1OC(=O)c1ccc2c(c1)OCO2	4.5	0.8	-2.8	138.9*	-5.8	1.2	6.9
COc1ccc(NC(=O)c2oc3ccccc3c2NC(=O)c2ccco2)cc1	3.7	-1.1	2.3	20.7*	4.2	-1.8	-0.6
